# Bioassay records from PubChem.
# A selection: hits, their analogues and other compounds. The true share with any hit is near 4.3%.
# Yeast superoxide – reduction of superoxide in aged yeast, primary screen, HTS; S. cerevisiae aged cells, superoxide DHE fluorescence; hits give low values; superoxide response (% of plate mean), % at 10 µM; 330,000 compounds, 0.18% hits; AID 2690, 2010;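 active means superoxide response under a set limit, about three screen SD below normal, cut at about 65% in these data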;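 further: yeast aged for seven days with compound at 30 °C before DHE staining; 100% = average MFI of all compound-treated wells on the plate with controls excluded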
# AHR activator – AHR activators, primary screen, cell-based, luminescence, luciferase reporter, human; Aryl hydrocarbon receptor (Homo sapiens), P35869; AHR-responsive luciferase reporter cells; activation, % at 5 µM; 320,000 compounds, 2.5% hits; AID 2796, 2010; in the data active means activation above about 47%;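 further: 0% = vehicle wells and 100% = reference agonist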
# SR-BI uptake up – activators of SR-BI mediated DiI-HDL uptake, primary screen, ldlA[mSR-BI] CHO cells, DiI fluorescence | activation, % at 12.5 µM | AID 504775, 2011 | 320,000 compounds, 0.096% hits | 3 h; 100 = double the neutral-control signal;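 active means mean replicate activation of at least 60% and every replicate at or above 60%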;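 further: 0% = median plate neutral-control signal and 100% = twice that signal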
#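 Material: SR-BI-overexpressing, LDLR-lacking CHO cells; schedule: compound exposure 3 h, 37 °C; reagent: DiI-labelled HDL at 10 µg/mL final; technique: bottom-read fluorescence, 550/595 nm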
# Hep lipid drop – inhibitors of hepatocyte lipid droplet formation, primary screen, imaging, high-throughput imaging, BODIPY stain; AML12 mouse hepatocytes, oleate lipid droplets; inhibition, % at 6.5 µM; 240,000 compounds, 0.4% hits; AID 1656, 2009;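 active means lipid droplet intensity inhibited by at least 50%, with more than 500 cells counted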
#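 Test system: AML12 hepatocytes (mouse); reagent: oleate loading, 100 µM; dosing: one dose, 6.5 µM compound; incubation: overnight exposure; signal: fluorescence imaging, 20x objective, two fields per well; read-out basis: % inhibition of corrected integrated BODIPY droplet signal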
# SR-BI DiI inh – inhibitors of SR-BI mediated HDL lipid uptake, primary screen, ldlA[mSR-BI] cells, fluorescence, single point; 320,000 compounds, 0.96% hits; inhibition, % at 12.5 µM; ldlA[mSR-BI] CHO cells, DiI-HDL uptake fluorescence, 3 h;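 active means mean replicate inhibition of at least 70% and a set share of replicates each scoring 70 or more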;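 further: 0% = median of neutral control wells and 100% = median of positive control wells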
# Target sequence (Q61009 whole entry, looked up): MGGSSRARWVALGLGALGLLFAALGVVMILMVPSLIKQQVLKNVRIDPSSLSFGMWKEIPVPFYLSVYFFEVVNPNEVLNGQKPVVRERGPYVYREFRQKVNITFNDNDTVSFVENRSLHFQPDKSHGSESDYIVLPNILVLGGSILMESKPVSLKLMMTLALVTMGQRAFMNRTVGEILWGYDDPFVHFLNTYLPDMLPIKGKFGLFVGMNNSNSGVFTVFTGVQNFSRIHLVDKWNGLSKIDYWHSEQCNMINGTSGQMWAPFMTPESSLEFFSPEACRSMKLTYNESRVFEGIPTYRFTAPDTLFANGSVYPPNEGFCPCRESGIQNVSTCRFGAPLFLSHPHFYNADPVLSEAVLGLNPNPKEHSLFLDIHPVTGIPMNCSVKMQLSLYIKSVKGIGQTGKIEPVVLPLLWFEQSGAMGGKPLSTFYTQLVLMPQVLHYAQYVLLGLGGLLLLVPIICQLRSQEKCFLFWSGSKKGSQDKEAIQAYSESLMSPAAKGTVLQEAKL
# SMARCA2 activ – SMARCA2 (BRM) function activators, primary screen, cell-based, luminescence, high throughput. activation, % at 9.1 µM. MG213 cells, MMTV-luciferase reporter, dexamethasone, overnight. 370,000 compounds, 1% hits; in the data active means activation above about 7.8%;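 further: 0% = vehicle wells and 100% = reference activator wells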
# Hep lipid conf – hepatocyte lipid droplet accumulation inhibitors, confirmation, imaging, AML12 mouse hepatocytes, single concentration, high-content | shares compounds with Hep lipid drop | BODIPY lipid droplet imaging; droplets induced with 100 µM oleic acid | inhibition, % at 5.2 µM | 870 compounds, 65% hits | AID 463183, 2010;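 active means inhibition of lipid droplet metric at least 50%, with more than 300 cells in each of four replicates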;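 further: plate controls were DMSO with oleic acid for no effect and 5 µM Triacsin-C for full effect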
# AML12 tox img – AML12 hepatocyte cytotoxicity, counter-screen for hepatic lipid droplet formation project, imaging, DAPI nuclear morphology imaging; AML12 mouse hepatocytes; hits give high values; cells fed 100 µM oleate overnight; AID 463200, 2010; z-score at 5 µM; 870 compounds, 3% hits; shares compounds with Hep lipid drop; in the data active means z-score above about 6.3;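 further: compound exposure lasted overnight at 37 °C before fixation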
# AML12 tox ATP – AML12 hepatocyte cytotoxicity, confirmation, cytotoxicity control for hepatic lipid droplet formation project, cell-based, single concentration. shares compounds with Hep lipid drop. AML12 mouse hepatocyte viability, ATP luminescence; cells loaded with 100 µM oleic acid. cytotoxicity, % at 50 µM. 530 tested, under 10 active;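 active means cytotoxicity above 50% in each of four replicates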;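 further: compound exposure lasted overnight at 37 °C before the ATP read; 0% = DMSO-treated cells and 100% = wells with no cells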
# The depositor's hits bear a star; nt = not tested or not shown.
SMILES,Yeast superoxide,AHR activator,SR-BI uptake up,Hep lipid drop,SR-BI DiI inh,SMARCA2 activ,Hep lipid conf,AML12 tox img,AML12 tox ATP
FC(F)(F)c1ccc(Cn2ccc3ccc(-c4ccc5ccn(Cc6ccc(C(F)(F)F)cc6)c5c4)cc32)cc1,nt,nt,nt,nt,nt,-2,nt,nt,nt
COc1cc(-n2c(C)nc3cc(C(=O)N4CCCCC4)ccc32)cc(OC)c1OC,nt,nt,nt,nt,nt,-4,nt,nt,nt
Cc1ccc(NC(=O)OC2CC3CC2[C@H]2CCCCN2C3)cc1 (some centres not stated),nt,nt,nt,nt,nt,-1,nt,nt,nt
COc1ccc(N=C2C(=Nc3ccc(OC)cc3)N(c3ccc(OC)cc3)C(=S)N2C(=O)c2ccc(OC)cc2)cc1,108,-2,-53,87*,53,1,113*,-0.62,8
CCOc1ccc(CN(C)C(=O)CNC(=O)Cc2cccc3ccccc23)cc1,99,0,2,77*,-2,-3,101*,-0.97,11
COc1cccc(/C=C/C(=O)NCCc2ccc(OC)c(OC)c2)c1,107,5,-1,54*,1,1,49,0.058,nt
OC(c1ccccc1)(c1nc(-c2ccc3c(c2)OCO3)cs1)C(F)(F)F (configuration not stated),nt,nt,nt,nt,nt,-3,nt,nt,nt
N/C(=N\OC(=O)c1cccc2ccccc12)c1cccc([N+](=O)[O-])c1,104,15,-42,nt,42,-1,nt,nt,nt
O=C(Cc1cccc2ccccc12)Nc1c(F)cccc1F,87,2,-9,55*,9,1,82*,-0.75,9
CCc1ccc(NC(=O)C(C)OC(=O)c2ccc(N3CCCC3)c([N+](=O)[O-])c2)cc1 (configuration not stated),102,-1,-45,92*,45,0,107*,-0.22,nt
COC(=O)C/C=C/[C@@H](C)[C@H](NC(=O)OCC(Cl)(Cl)Cl)c1ccc(-c2ccccc2)cc1,nt,nt,nt,nt,nt,-1,nt,nt,nt
CCOC(=O)c1ccc(S(=O)(=O)NCC(c2ccc(N(C)C)cc2)c2c[nH]c3ccccc23)cc1 (configuration not stated),95,10,6,96*,-6,-1,108*,0.39,14
CCOc1ccc(NC(=S)NN2C(C)CCCC2C)cc1 (configuration not stated),120,2,11,-10,-11,-3,nt,nt,nt
Cc1ccc2cc(/C=N/NC(=O)[C@H]3C[C@@H]3c3ccccc3)c(Cl)nc2c1,94,13,-5,75*,5,-1,50,0.51,-1
O=C(CSc1nnc(-c2cccnc2)n1-c1ccc(Cl)cc1)c1ccc2ccccc2c1,nt,nt,nt,nt,nt,1,nt,nt,nt
CCNC(=S)N1CCc2cc(OC)c(OC)cc2C1COc1ccc(F)cc1 (configuration not stated),121,1,-29,60*,29,-2,97*,-0.0057,3
Cc1ccccc1CS(=O)(=O)Cc1ccc(C(=O)Nc2ccc(F)cc2)o1,nt,nt,nt,nt,nt,-7,nt,nt,nt
Cc1c(Cl)cccc1NC(=O)CNc1cccc(C(F)(F)F)c1,93,1,4,-4,-4,-2,nt,nt,nt
C/C(=N/Nc1nc(-c2ccccc2F)nc2ccccc12)c1ccccc1O,110,17,nt,1,nt,-1,nt,nt,nt
CCc1ccc(NC(=O)CSc2nc3ccccc3nc2N2CCCC2)cc1,95,3,16,74*,-16,-2,101*,0.98,1
COC(=O)[C@H](CC(C)C)N(CCc1cn(Cc2ccccc2)nn1)S(=O)(=O)c1ccc(F)cc1Br,nt,nt,nt,nt,nt,-5,nt,nt,nt
O=C(Nc1ccc(-c2nc3ccccc3s2)c(O)c1)C1=COCCO1,97,8,-37,8,37,1,nt,nt,nt
CCCOc1ccc(/C=N/Nc2ccccc2[N+](=O)[O-])c(O)c1,117,11,-48,56*,48,0,60,-0.73,nt
COc1ccc(N=NC2C(=O)N(c3ccccc3)N=C2C)cc1 (configuration not stated),92,51*,-1,52*,1,-1,102*,-0.5,10
COc1ccc(C)cc1NCc1cccc(OC)c1OC,82,6,-5,-2,5,-1,nt,nt,nt
SMILES,Yeast superoxide,AHR activator,SR-BI uptake up,Hep lipid drop,SR-BI DiI inh,SMARCA2 activ,Hep lipid conf,AML12 tox img,AML12 tox ATP
CC(C)(C)c1ccc(-c2nnc(SCC(=O)c3ccc4ccccc4c3)n2-c2ccc(Cl)cc2)cc1,nt,nt,nt,nt,nt,-5,nt,nt,nt
CCc1ccc(NC(=O)CNC(=O)[C@@H]2Cc3ccccc3CN2C(=O)OC(C)(C)C)cc1,108,8,22,54*,-22,-2,76*,-0.28,2
O=C(Cc1cccc2ccccc12)Nc1ccc(-c2cc3ccccc3oc2=O)cc1,98,-7,-63,72*,63,-9,100*,0.57,13
COc1ccc(F)cc1CN1CCN(c2ncnc3scc(-c4ccccc4)c23)CC1,105,0,nt,56*,nt,-4,-3,0.65,nt
O=C(NC1CCCc2c1cnn2-c1ccccc1F)c1ccccn1 (configuration not stated),88,15,16,71*,-16,-2,88*,1.5,7
CN(C)S(=O)(=O)c1cccc(NC(=O)c2cc(=O)[nH]c3ccccc23)c1,77,2,-27,nt,27,1,nt,nt,nt
CC1(OC(=O)CCc2ccccc2)C(=O)C=C2C=C(c3ccc(C#N)cc3)N(CCc3c[nH]c4ccccc34)C=C2C1=O (configuration not stated),106,15,-18,60*,18,0,44,0.54,nt
Cc1cc(NC(=O)c2cccc3ccccc23)cc(C)c1OCC(=O)N1CCOCC1,102,1,-30,61*,30,0,88*,0.28,17
